Experimental data from the RNAGym collection of RNA variant scans (doi:10.1126/science.aae0568).
Fewer inactive variants are shown than the library holds.

B1: tRNA (parent)
chain: GUUCCGUUGGCGUAAUGGUAACGCGUCUCCCUCCUAAGGAGAAGACUGCGGGUUCGAGUCCCGUACGGAACG

Variants of: B1
Assay: yeast fitness relative to wild type (ratio to wild type); higher = fitter; tRNA-Arg(CCU), competitive growth, 37 C, YPD
Method in brief: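 Amplicons of the tRNA-Arg(CCU) gene were sequenced, 100-nucleotide paired-end, from the start population and from each end population of a pooled yeast competition. The competition, in six parallel replicates, lasted 24 hours in YPD at 37°C. Fitness relative to wild type was calculated from changes in genotype frequencies. Genotypes had to have ≥ 100 starting reads, and estimates < 0.5 were set to 0.5.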

Variant | yeast fitness
GUUCCGCUGGCGUAAUGGUAACGCGUCUCCCUCCUACGGAGAAGACUGCGGGUUCGAGUGCCAUUCGGACCG | ≤ 0.5
GUUCCGCUGGCGUAAUGGUAACGCGUCUCCCUCCUAGGGAGAAGACUGAGGGUUCGAGUCCCGUACGGAACG | ≤ 0.5
GUUCCGAUGGCGUAAUGCUAAUGUGUCUCCCUCCUAAGGAGAAGACUGCGGGUUCGAGUUCCGUACGGAACG | ≤ 0.5
GUUCCGAUGGCGUAAUAGUAACGCGUCUCACUCCUAAGGAGAAGACUGCGGGUUCGAGUCCCGUCCGGAACG | ≤ 0.5
GUUCCGAUGGCGUAAUGGUAACGCGGCUCCCGCCUAAGGAGUAGGCUGCGGGUUCGAGUCCCGUACGGUACG | ≤ 0.5
GUUCCGAUGGCGUAAUGGCAACGCGUGUCCCUCCUAAGGAGAUGACAGCGGGUUCGAGUCCCGUUCCGAACG | ≤ 0.5
GUUCCGCUGGCGUCAUGGUAACGCGUCUCGCUCCUAAGGCGAUGACUGCGGGUUUGAGUCCCGUACGGAACG | 0.64
GUUCCGAUGGCGUAAUGGUAACGCGUCUCCCGGCUAAGGAGAAGACUGCGGGUUCGAGUCCCGUACGGAUCG | ≤ 0.5
GUUCCGACGGCGUAAUGGUAACGCGUCUUCCUCCUAAGGAGAAGACUGCGGGUUCGAGUCCCGUACGGAACG | ≤ 0.5
GUUCCGCUGGCGUAAUGGUAACGCGUUUCCCUCCUAAGGAGAAGACUGCGGGUUCGAGUCCCGUACGGAACG | 0.875
GUUCCGCUGGAGUAAUGGUAACGCGUCUCCCUCCUAAGGAGAAGACUGCGGGUUCGAGUCCCGUACGGAACG | 0.556
GUUCCGAUGGCGUAAUGGUAACGCGUCUCCCUCCUAAGGAGAAGACUGCGGGUUCGAGUCCCGUACUGAACG | 0.771
GUUCCGAUGGCGUAAUGAUAACGCGUCUGCCUCCUAGGGAGAAGACUGCGGGUUCGAGUACGGUACGGAACG | ≤ 0.5
GUUCCGCUGGCGUAAUGGUAAGGACUCUCCCUCCUAAGGAGAAGACUGCGGGUUCGAGUCCCGUAGGGAACG | ≤ 0.5
GUUCCGAUGGCCUAAUGGUGACGCGUCUCCCUCUUAAGGAGAAGACUGGGGGUUCGAGUCCCGUACGGAACG | ≤ 0.5
GUUCCGAUGGCGUAAAGGUAGCGCGUCUGCCUCAUAAGGAGAAGACUGCGGGUUCGAGUCCCGUUUGGAACG | ≤ 0.5
GUUCCGCUGGCGUAAUGGUUACGCGUCUCCCUCCUAAGGCGAAGAUUGCGGGUUGGAGUCCCGUACGGAUCG | 0.582
GUUCCGAGGGCGUAAUGGUAACGCGUCUCCCUCCUAAGGAGAAGACUGCGGGUUCGAGUCCCGUACGGCACG | ≤ 0.5
GUUCCGAUGGCGUAACGGUAACGCGUCUCCCUCCUAAGGAGAAGACUGCGGGUUCGAGUCCCGUUCGGAACG | 0.688

Variant | yeast fitness
GUUCCGCUGGCGUGAUGGUAACGCGUCUCCCUCCUAAGGAGAGGACUGCGGGUUCGAGUCCCGUACGGCACG | ≤ 0.5
GUUCCGAUGGCGUAAUAGUAACGCGUCUUCCUCCUAAGGAGAAGACUGCGGGUUCGAGUCCCGUACGGAACG | ≤ 0.5
GUUCCGCUGGUGUAAUGGUAACGCGUCUCCCUCCUACGGAGAAGACUGCGGGUUCGAGUCCCGUACGGAACG | ≤ 0.5
GUUCCGAUGGCGUAAUGGUAACGCGUCUCCCUCCUAAGGAGAAGACUGCGGAUUCGAGUCCCGUACGGAACG | 0.582
GUUCCGAUGGCGUAAUGGUAACGCGUCUCCCUCCUAAGCAGACCACCGCGGGUUCGAGUCUCGUACGGAACG | ≤ 0.5
GUUCCGAUGGCGUAAUGGUAACGCGUCUCCCUCCUAAGGAGAAGACUGCGGCUUCAAGUCCCGUACGGAACG | 0.554
GUUCCGCUGGCGUAAUGGUGACGUGUCUCCCUCCUAAGGAGAAGACUGAGGGUUCGAGUCCCGUACCGAACG | ≤ 0.5
GUUCCGAAGGCGUAAUGGUAACGCAUCUCCCUCCUAAGGAGAAGACUGCGGGUUCGAGUCCCGUACCGAACG | ≤ 0.5
GUUCCGAUGGCGUAAUGGUAACGCGUCUCCCUCCUAAGGAGAAGACGGCGGGUUCGAGUCCCGUACGGAACG | 0.557
GUUCCGAUGGCGUAAUGGUAACGCGUCUCCCUCCUAAGGAGAAGACAGCGGGUUCGAGUCCCGUACGGAACG | 0.643
GUUCCGCUGGCGUAAUGGUAAAGCGUCUCCCUCCUAAGGAGAAGCUUGCGGGUUCGAGUCCCGUACGGAACG | ≤ 0.5
GUUCCGCUGGCGUAAUGGUAACGCGUCUCCCUCCUAAGGAGAAGACUGCGGGUUCGUGUCCCGUACGGAACG | 0.749
GUUCCGCUGGCGUCAUGGUAACGCGUCUCCCUCCUAAGGAGAAGACUGCGGGUUCGAGUCCCGUGCGGACCG | ≤ 0.5
GUUCCGAUGGCGUAAUGGUAACGCUUCUCCCACCUAAGGAAAAGACUGCGGGUUCGAGUCUCGUACGGAACG | 0.589
GUUCCGAUGGCGUAAUCGUAACGGGUCUACCUCCUAAGGAGAAGACUGCGGGUUCGACUCCCGUACGGCACG | ≤ 0.5
GUUCCGCUGGCGUAAUGGUAACGCGUCUCCCUCCUAAGGAGAGGACCGCGGGUUCGAGCCCCGUACGGAACG | ≤ 0.5
GUUCCGAUGGCGUAAUGGUAACGCGUCACCCGCCUAAGGAGAAGACUGCCGGUCCGAGUCCCGUACGGAACG | ≤ 0.5
GUUCCGCUGGCGUAAUGGUAACGCGUCUCCCUCCUAAGGGGGAGACUACGGGUUCCAGUCCCGUACGGAACG | ≤ 0.5
